# Activity calls are given as the source filed them.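 The calls were made as follows: active = compounds leaving under half of the peptide-driven platelet calcium rise; inactive = the rest.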
# Biological target: Proteinase-activated receptor 4 (Homo sapiens) (UniProt Q96RI0)
# Assay: PAR4 antagonists in human platelets, cell-based, single concentration, washed platelets, Fluo4 calcium (AID 652250)
# Settings: PAR4-AP calcium Fluo4 fluorescence
# How it was run: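 Material – Fluo4-AM-loaded washed human platelets · Also added – PAR4-activating peptide (PAR4-AP) agonist at 80 µM · Signal – fluorescence at 480/540 nm, 1 s intervals · Read-out – peak minus basal RFU as % of per-donor DMSO control · Benchmarks – PAR4-AP-stimulated DMSO control (100%) · Replicates – triplicate wells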
# Proteinase-activated receptor 4 (Homo sapiens), sequence (Q96RI0 whole entry, looked up): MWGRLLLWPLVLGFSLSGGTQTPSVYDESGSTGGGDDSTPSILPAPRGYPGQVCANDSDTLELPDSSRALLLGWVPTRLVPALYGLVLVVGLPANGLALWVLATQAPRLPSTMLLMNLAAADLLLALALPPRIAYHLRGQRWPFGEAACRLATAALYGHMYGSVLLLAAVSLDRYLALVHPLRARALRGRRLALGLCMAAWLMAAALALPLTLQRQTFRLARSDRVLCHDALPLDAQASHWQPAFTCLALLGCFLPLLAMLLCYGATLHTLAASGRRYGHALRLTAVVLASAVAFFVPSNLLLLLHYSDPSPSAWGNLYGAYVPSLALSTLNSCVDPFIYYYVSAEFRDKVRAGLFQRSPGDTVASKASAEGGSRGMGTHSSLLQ
row,SMILES,IC50
1,Fc1ccc(-c2cn(Cc3ccccc3)c3ccccc23)cn1,10 µM
2,COc1ccc(-c2cn(Cc3cccc(Cl)c3)c3ccccc23)cn1,3.13 µM
3,COc1ccc(-c2cn(Cc3ccccc3)c3ccccc23)cn1,5.4 µM
4,COc1ccc(-c2cn(Cc3ccccc3)c3ccccc23)cc1,10 µM

# Same assay, conditions: PAR4-AP calcium Fluo4 fluorescence, at 10 µM, stronger effect = lower value
row,SMILES,% of max PAR4-AP calcium response
1,CCN(CC)CC(O)Cn1c(C)c(-c2ccccc2)c2cc([N+](=O)[O-])ccc21 (stereo not drawn),inactive
2,CCN(CC)c1ncnc2c1c(-c1ccccc1)cn2-c1ccc(C)c(Cl)c1,inactive
3,COc1ccc2c(c1)c(C(=O)N1CCCC1)c(C)n2Cc1ccccc1,inactive
4,COc1ccc2c(c1)c(C(=O)OCCN(C)C)c(C)n2C,37.4%
5,FC(F)(F)Oc1ccc(-c2cn(Cc3ccccc3)c3ccccc23)cc1,inactive
6,COc1ccc2c(c1)c(C(=O)CNc1nc(C)c(C)s1)c(C)n2C,inactive
7,Cc1cccc(-n2cc(-c3ccccc3)c3c(N4CCN(c5ccccc5)CC4)ncnc32)c1,inactive
8,COc1ccc(-c2cn(Cc3cccc(-c4cccs4)c3)c3ccccc23)cn1,inactive
9,FC(F)(F)c1cccc(-c2cn(Cc3ccccc3)c3ccccc23)c1,inactive
10,Cc1c(C)n(CC(O)CNc2ccccc2)c2ccccc12 (stereo not drawn),inactive
11,Cc1c(C)n(C(=O)CSc2ncccn2)c2ccccc12,inactive
12,O=C(c1cn(CCOc2ccccc2F)c2ccccc12)C(F)(F)F,inactive
13,COc1cc(NC(=O)c2ccc3c(c2)c(C)c(C)n3C)cc(OC)c1,inactive
14,COc1ccc(N(C)C(=O)Cc2c(C(=O)O)n(C)c3ccccc23)cc1,inactive
15,CCc1nn(-c2ccccc2)c2nc(-c3ccccc3OC)c3cc(OC)c(OC)cc3c12,inactive
16,COc1ccc2c(c1)c(CC(=O)N1CCC(C(N)=O)CC1)c(C)n2C(=O)c1ccc(Cl)cc1,inactive
17,S=C(c1cn(CCOc2ccccc2Cl)c2ccccc12)N1CCCCC1,39.9%
18,COc1ccc(OCCn2cc(C(=O)C(F)(F)F)c3ccccc32)cc1,inactive
19,CCCCN(C)c1ncnc2c1c(-c1ccccc1)cn2-c1cccc(C)c1,inactive
20,Cc1ccc(-n2cc(-c3ccccc3)c3c(NCc4ccc5c(c4)OCO5)ncnc32)cc1Cl,inactive
21,Cc1cc(O)cc(O)c1C(=O)Cc1cnn(-c2ccccc2)c1,inactive
22,CCn1ccc(C(=O)Nc2sc(C(=O)OC)c(C)c2C(=O)OC)n1,inactive
23,CC(O)CNc1ncnc2c1c(-c1ccccc1)cn2-c1ccccc1 (stereo not drawn),inactive

row,SMILES,% of max PAR4-AP calcium response
1,S=C(c1cn(CCCOc2ccccc2Cl)c2ccccc12)N1CCCC1,inactive
2,Cn1cc(CC(=O)NCc2cccs2)c2ccccc21,inactive
3,Cc1c(CCO)c2ccccc2n1-c1ccccc1,inactive
4,CCCCNC(=O)n1ccc(C(=O)Nc2ccc(C)cc2C)n1,inactive
5,CC(=O)c1ccc(N2CCN(c3ncnc4c3c(-c3ccccc3)cn4-c3ccccc3)CC2)cc1,inactive
6,O=c1c2ccccc2nc(/C=C/c2cn(Cc3ccccc3)c3ccccc23)n1CCCO,inactive
7,Fc1ccccc1Cn1cc(C(=S)N2CCOCC2)c2ccccc21,inactive
8,Fc1ccc(CNc2ncnc3c2c(-c2ccccc2)cn3-c2ccc(Br)cc2)cc1,inactive
9,O=C(Nc1cccc(Br)c1)c1ccn(C(=O)c2ccc(Cl)cc2)n1,inactive
10,CCOc1ccc(NCC(O)Cn2c(C)c(C)c3ccccc32)cc1 (stereo not drawn),inactive
11,Oc1ccccc1-c1nc2c3c(-c4ccccc4)c(-c4ccccc4)n(Cc4ccco4)c3ncn2n1,inactive
12,Cc1nc(-c2cnn(-c3ccccc3)c2)c2cc(C)oc2n1,inactive
13,Fc1ccc(CNc2ncnc3c2c(-c2ccccc2)cn3-c2ccc(F)cc2)cc1,inactive
14,c1ccc(-c2cn(-c3ccccc3)c3ncnc(N4CCCC4)c23)cc1,inactive
15,Cc1ccc(-n2c(/C=C/c3cn(C)c4ccccc34)nc3ccccc3c2=O)cc1,inactive
16,S=C(c1cn(Cc2ccccc2Cl)c2ccccc12)N1CCCC1,inactive
17,CC1CCCCN1C(=O)Cn1cc(C(=O)C(F)(F)F)c2ccccc21 (stereo not drawn),inactive
18,c1ccc(-c2ccn(-c3ccccc3)n2)cc1,inactive
19,Cn1cc(-c2cn(Cc3ccccc3)c3ccccc23)cn1,inactive
20,FC(F)(F)c1cccc(-n2cc(-c3ccccc3)c3c(NCCN4CCOCC4)ncnc32)c1,inactive
21,O=C(Nc1cccc(Br)c1)c1ccn(C(=O)Nc2ccc(Cl)cc2)n1,inactive
22,CC(C)Oc1ccc(-c2cn(Cc3ccccc3)c3ccccc23)cc1F,inactive
23,CCc1nn(-c2ccccc2)c2nc(-c3cccc(OC)c3)c3cc(OC)c(OC)cc3c12,inactive

row,SMILES,% of max PAR4-AP calcium response
1,CC(=O)n1cc(C(C[N+](=O)[O-])SCc2ccccc2)c2ccccc21 (stereo not drawn),inactive
2,OCCCc1cn(-c2ccccc2)c2ccccc12,inactive
3,Clc1ccc(-n2cc(-c3ccccc3)c3c(N4CCOCC4)ncnc32)cc1,inactive
4,O=C(CCc1cn(Cc2ccccc2)c2ccccc12)NCCN1CCOCC1,inactive
5,c1ccc(COc2ccc(-c3cn(Cc4ccccc4)c4ccccc34)cc2)cc1,inactive
6,Cc1cccc(NCC(O)Cn2c(C)c(C)c3ccccc32)c1C (stereo not drawn),inactive
7,COc1cccc(/C=N/NC(=O)c2ccn(Cc3ccc(Cl)cc3Cl)n2)c1OC,inactive
8,O=C(Cn1cc(C(=S)N2CCOCC2)c2ccccc21)N1CCOCC1,inactive
9,CN(C)CCNC(=O)Cc1cn(C)c2ccccc12,inactive
10,Cc1c(C)n(CC(O)CNCCO)c2ccccc12 (stereo not drawn),inactive
11,COc1ccc(-c2cn(Cc3ccccc3)c3ccccc23)c(OC)n1,inactive
12,O=C(Cn1cc(C(=O)C(F)(F)F)c2ccccc21)N1CCCC1,inactive
13,Fc1cc(-c2cn(Cc3ccccc3)c3ccccc23)cc(F)n1,inactive
14,CCN(CCCNC(=O)Cc1cn(C)c2ccccc12)c1ccccc1,inactive
15,c1ccc(CN2CCN(c3ncnc4c3c(-c3ccccc3)cn4-c3ccccc3)CC2)cc1,inactive
16,CCCOc1ccc(-c2cn(Cc3ccccc3)c3ccccc23)cc1,inactive
17,COc1ccc(OC)c(CNC(=O)CCCc2cn(C)c3ccccc23)c1,inactive
18,Cc1cn(CC(=O)c2ccccc2)c2ccccc12,inactive
19,Cc1ccc(-n2cc(-c3ccccc3)c3c(NC4CCCC4)ncnc32)cc1Cl,inactive
20,Cc1ccc(C)c(NC(=O)Cn2cc(C(=O)C(F)(F)F)c3ccccc32)c1,inactive
21,NS(=O)(=O)c1ccc(CCNc2ncnc3c2c(-c2ccccc2)cn3-c2cccc(Cl)c2)cc1,inactive
22,Cn1cc(CCCC(=O)NCc2cccs2)c2ccccc21,inactive
23,Fc1ccc(OCCn2cc(C(=S)N3CCOCC3)c3ccccc32)cc1,38%

row,SMILES,% of max PAR4-AP calcium response
1,CC(C)Nc1ncnc2c1c(-c1ccccc1)cn2-c1cccc(C(F)(F)F)c1,inactive
2,COc1ccc(-n2cc(-c3ccccc3)c3c(NCCO)ncnc32)cc1,inactive
3,COc1ccc(C)cc1NC(=O)Cc1cn(C)c2ccccc12,inactive
4,O=C(c1cn(Cc2ccc(F)cc2)c2ccccc12)C(F)(F)F,inactive
5,Cc1c(C)n(CC(O)CNCCCO)c2ccccc12 (stereo not drawn),inactive
6,CCCNc1ncnc2c1c(-c1ccccc1)cn2-c1ccccc1,inactive
7,CC(=O)n1cc(C2C(=O)NN=C2C)c2ccccc21 (stereo not drawn),inactive
8,COc1ccc(OC)c(NC(=O)Cc2cn(C)c3ccccc23)c1,inactive
9,Cc1ccc2c(c1)c(-c1ccccc1)c(-c1ccccc1)n2CC(O)CN1CCOCC1 (stereo not drawn),inactive
10,COc1ccc2c(c1)c(CC(=O)Nc1ccc(Cl)cn1)c(C)n2C(=O)c1ccc(Cl)cc1,inactive
11,CCSc1ncnc2c1c(-c1ccccc1)cn2-c1ccc(F)cc1,inactive
12,O=C(c1cn(CCOc2ccc(F)cc2)c2ccccc12)C(F)(F)F,inactive
13,COCCCNC(=O)Cn1cc(C(=O)C(F)(F)F)c2ccccc21,inactive
14,CCn1ccc(C(=O)Nc2ccc(Cl)cc2Cl)n1,inactive
15,Fc1cccc(Cn2cc(C(=S)N3CCCCC3)c3ccccc32)c1,inactive
16,OC(CN1CCCCC1)Cn1c2c(c3ccccc31)CCCC2 (stereo not drawn),inactive
17,Cn1cc(CC(=O)N2CCN(c3ccc([N+](=O)[O-])cc3)CC2)c2ccccc21,inactive
18,COc1cc(NS(=O)(=O)c2ccc(NC(=O)c3ccc4c(c3)c(C)c(C)n4C)cc2)ncn1,inactive
19,Clc1ccc(-n2cc(-c3ccccc3)c3c(NCc4ccc5c(c4)OCO5)ncnc32)cc1,inactive
20,O=C(CSc1ncnc2c1c(-c1ccccc1)cn2-c1ccc(F)cc1)c1ccccc1,inactive

# Reference: PubChem BioAssay AID652250 (Vanderbilt Specialized Chemistry Center, 2013)
